We go through 13 molecules from ChEMBL document CHEMBL1134413, “Effect of N-alkyl and N-alkenyl substituents in noroxymorphindole, 17-substituted-6,7-dehydro-4,5alpha-epoxy-3,14-dihydroxy-6,7:2',3'-indolomorphinans, on opioid receptor affinity, selectivity, and efficacy” (J Med Chem, 2001).

Test [1] concerns the target T1, Mu-type opioid receptor (Rattus norvegicus, UniProt P33535). The test is described as follows: Displacement of [3H]DAMGO at mu-opioid receptor. In general terms: In a radioligand displacement assay an active substance lowers the binding of a labelled ligand.
For test [2], the target named is T2, Delta-type opioid receptor (Mus musculus, UniProt P32300). Briefly: Displacement of [3H]DADLE at delta-opioid receptor.
T2 sequence (P32300 whole entry): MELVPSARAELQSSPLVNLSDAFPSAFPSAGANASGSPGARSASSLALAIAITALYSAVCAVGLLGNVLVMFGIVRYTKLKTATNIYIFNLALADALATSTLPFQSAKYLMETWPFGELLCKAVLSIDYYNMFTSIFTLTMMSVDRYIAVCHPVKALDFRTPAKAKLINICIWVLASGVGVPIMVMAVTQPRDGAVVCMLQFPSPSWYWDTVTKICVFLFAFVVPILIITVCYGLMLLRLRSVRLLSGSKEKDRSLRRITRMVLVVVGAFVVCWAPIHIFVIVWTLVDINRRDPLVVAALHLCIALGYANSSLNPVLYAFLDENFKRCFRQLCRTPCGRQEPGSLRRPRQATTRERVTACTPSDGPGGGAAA
In test [3] the target is T3, Kappa-type opioid receptor (Cavia porcellus, UniProt P41144). The test is described as follows: Displacement of [3H]U-69593 at opioid receptor kappa 1.
T3 sequence (P41144 whole entry): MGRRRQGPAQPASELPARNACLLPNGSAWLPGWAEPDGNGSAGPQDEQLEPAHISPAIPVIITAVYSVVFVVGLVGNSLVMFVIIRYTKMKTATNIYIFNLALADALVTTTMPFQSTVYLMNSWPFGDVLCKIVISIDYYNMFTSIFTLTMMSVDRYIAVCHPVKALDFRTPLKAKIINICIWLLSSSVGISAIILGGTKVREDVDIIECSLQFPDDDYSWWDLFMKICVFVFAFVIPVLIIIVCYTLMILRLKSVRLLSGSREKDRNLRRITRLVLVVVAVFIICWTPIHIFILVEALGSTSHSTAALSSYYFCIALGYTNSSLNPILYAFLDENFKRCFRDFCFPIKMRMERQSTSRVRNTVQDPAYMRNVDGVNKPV
Test [4] is filed under the species Cavia porcellus. Briefly: Percentage inhibition of contraction height in guinea pig ileum longitudinal muscle myenteric plexus (GPI/LMMP) 1 uM. It is filed as functional. Summed up:
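Agonist effect read in isolated guinea pig ileum longitudinal muscle/myenteric plexus preparation as percent inhibition of contraction height, at one test concentration.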

Test [5] has as its target T3, Kappa-type opioid receptor. The test is described as follows: Antagonist activity of compound on U50,488H stimulated [35S]GTP-gamma-S binding to opioid receptor kappa 1. It is filed as functional.
Test [6] deals with T2, Delta-type opioid receptor. Briefly: Antagonist activity of compound on agonist stimulated [35S]GTP-gamma-S binding on delta-opioid receptor. It is filed as functional. Background: GTPγS is a poorly hydrolysed GTP analogue; its binding reports G protein activation.
The species entered for test [7] is Mus musculus. The test is described as follows: Percentage inhibition of contraction height in mouse vas deferens (MVD) at 1 uM. The format is functional.
The species entered for test [8] is Mus musculus. The test is described as follows: Antagonist activity of compound in mouse vas deferens tested with DPDPE. It is filed as functional. Summed up: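 Isolated mouse vas deferens. Antagonism is measured against the δ agonist DPDPE and expressed as Ke (nM). Agonist activity is recorded separately as percent inhibition of contraction height at a single stated concentration.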

The species named for test [9] is Cavia porcellus. The test is described as follows: Antagonist activity of compound in GPI/LMMP tested with PL-017. The format is functional. A digest of the protocol:
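Guinea pig ileum longitudinal muscle/myenteric plexus preparation. Antagonism is measured against the μ agonist PL-017 and expressed as Ke (nM). Agonist activity is recorded separately as percent inhibition of contraction height at a single stated concentration.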

The species entered for test [10] is Mus musculus. The test is described as follows: Percentage inhibition of contraction height in mouse vas deferens (MVD) at 100 nM. It is filed as functional. A digest of the protocol:
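Agonist effect read in isolated mouse vas deferens preparation as percent inhibition of contraction height, at one test concentration.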

In test [11] the target is T2, Delta-type opioid receptor. The test is described as follows: Antagonist activity of compound on SNC 80 stimulated [35S]GTP-gamma-S binding to delta-opioid receptor. The format is functional.
For test [12], the target named is T1, Mu-type opioid receptor. Briefly: Antagonist activity of compound on DAMGO stimulated [35S]GTP-gamma-S binding to mu-opioid receptor. The format is functional.
Test [13] has as its target T1, Mu-type opioid receptor. The test is described as follows: Antagonist activity of compound on agonist stimulated [35S]GTP-gamma-S binding on mu-opioid receptor. It is filed as functional.

Structures are written as SMILES.

T1 sequence (P33535 whole entry): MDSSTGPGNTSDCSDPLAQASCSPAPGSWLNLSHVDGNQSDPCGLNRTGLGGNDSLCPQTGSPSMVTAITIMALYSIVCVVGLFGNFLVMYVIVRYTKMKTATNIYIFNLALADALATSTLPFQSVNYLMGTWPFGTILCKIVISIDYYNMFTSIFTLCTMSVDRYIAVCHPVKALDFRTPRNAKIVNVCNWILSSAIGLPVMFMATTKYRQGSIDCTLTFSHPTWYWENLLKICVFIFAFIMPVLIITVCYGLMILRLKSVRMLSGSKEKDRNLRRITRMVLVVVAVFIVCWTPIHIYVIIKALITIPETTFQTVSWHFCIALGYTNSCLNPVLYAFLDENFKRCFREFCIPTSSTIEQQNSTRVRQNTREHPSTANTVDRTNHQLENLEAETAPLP

For `CCCCCCCN1CC[C@]23c4c5ccc(O)c4O[C@H]2c2[nH]c4ccccc4c2C[C@@]3(O)[C@H]1C5`, the Ki (commonly a measure of affinity in units of concentration, obtained from inhibition or displacement) at Mu-type opioid receptor [1] was 4600 nM; in test [2], 79 nM; in [3], > 7000 nM.

`Cl.Oc1ccc2c3c1O[C@H]1c4[nH]c5ccccc5c4C[C@@]4(O)[C@@H](C2)N(CC2CC2)CC[C@]314` [NALTRINDOLE HYDROCHLORIDE]: in the test listed under Cavia porcellus [4], the Inhibition (usually the drop in the measured response relative to a control, in per cent) was determined as 18%. Besides, the Ki amounted to 4.7 nM in test [5], 0.03 nM in test [6], 0.22 nM in [2] and 30 nM in test [3]. In addition, in the test filed under Mus musculus [7], the inhibition (as a rule, the percentage by which the read-out fell short of the control) at 1 µM worked out at 16%. For the same molecule, the results for the Ke in the test listed under Mus musculus [8] and in the test filed under Cavia porcellus [9] were 0.49 nM and 43 nM, respectively.

As to `CCCCN1CC[C@]23c4c5ccc(O)c4O[C@H]2c2[nH]c4ccccc4c2C[C@@]3(O)[C@H]1C5`, the inhibition constant Ki on Mu-type opioid receptor [1] stood at 1300 nM; in test [2] it was 8.4 nM; in [3], 900 nM.

Molecule `CCN1CC[C@]23c4c5ccc(O)c4O[C@H]2c2[nH]c4ccccc4c2C[C@@]3(O)[C@H]1C5` returned an Inhibition in the test listed under Cavia porcellus [4] of 1.2%. Further, in the test listed under Mus musculus [10], the inhibition at 0.1 µM is 9%. Moreover, the Ki in test [5] was > 1000 nM; in test [11], 3.2 nM; at Mu-type opioid receptor [1], 2500 nM; at Mu-type opioid receptor [12], 290 nM; in [2], 5 nM; in test [3], 3000 nM. In addition, the Ke in the test filed under Mus musculus [8] was determined as 9.6 nM; in the test listed under Cavia porcellus [9], 96 nM.

In the case of `CC(C)=CCN1CC[C@]23c4c5ccc(O)c4O[C@H]2c2[nH]c4ccccc4c2C[C@@]3(O)[C@H]1C5`, the inhibitory constant (Ki) came out at 2800 nM at Mu-type opioid receptor [1], 25 nM in [2] and 3200 nM in test [3].

Turning to `C/C=C/CN1CC[C@]23c4c5ccc(O)c4O[C@H]2c2[nH]c4ccccc4c2C[C@@]3(O)[C@H]1C5`, the Inhibition in the test filed under Cavia porcellus [4] turned out to be 22%. The molecule also had an inhibition at 0.1 µM in the test filed under Mus musculus [10] of 12%. In addition, the Ki worked out at 118 nM in [5]; 0.68 nM in test [6]; 1200 nM at Mu-type opioid receptor [1]; 30 nM on Mu-type opioid receptor [13]; 7.4 nM in test [2]; 960 nM in test [3]. Moreover, the Ke came out at 26 nM in the test filed under Mus musculus [8] and 5500 nM in the test listed under Cavia porcellus [9].

For the molecule `CCCN1CC[C@]23c4c5ccc(O)c4O[C@H]2c2[nH]c4ccccc4c2C[C@@]3(O)[C@H]1C5`, the Ki in test [2] worked out at 2 nM; in test [3], 380 nM.

`CN1CC[C@]23c4c5ccc(O)c4O[C@H]2c2[nH]c4ccccc4c2C[C@@]3(O)[C@H]1C5` [OXYMORPHINDOLE] came in with a Ki on Mu-type opioid receptor [1] of 66 nM.

As for `CC(C)CN1CC[C@]23c4c5ccc(O)c4O[C@H]2c2[nH]c4ccccc4c2C[C@@]3(O)[C@H]1C5`, the inhibition constant Ki was found to be 2600 nM on Mu-type opioid receptor [1], 3.8 nM in test [2] and 650 nM in [3].

As for `CCCCCCN1CC[C@]23c4c5ccc(O)c4O[C@H]2c2[nH]c4ccccc4c2C[C@@]3(O)[C@H]1C5`, the Ki at Mu-type opioid receptor [1] was found to be 4600 nM; in test [2], 26 nM; in test [3] it was 3100 nM.

As to `CC(C)CCN1CC[C@]23c4c5ccc(O)c4O[C@H]2c2[nH]c4ccccc4c2C[C@@]3(O)[C@H]1C5`, the Ki at Mu-type opioid receptor [1] is 1300 nM; in test [2] it was 4.8 nM; in test [3] it was 670 nM.

On to `CCCCCN1CC[C@]23c4c5ccc(O)c4O[C@H]2c2[nH]c4ccccc4c2C[C@@]3(O)[C@H]1C5`, for which the inhibitory constant (Ki) stood at 2800 nM at Mu-type opioid receptor [1], 16 nM in [2] and 2000 nM in test [3].

On to `CC(C)N1CC[C@]23c4c5ccc(O)c4O[C@H]2c2[nH]c4ccccc4c2C[C@@]3(O)[C@H]1C5`, for which the inhibition constant Ki at Mu-type opioid receptor [1] was > 6600 nM; in test [2], 33 nM; in [3], 6200 nM.
